Data taken from ChEMBL document CHEMBL1765051 (J Med Chem, 2011).
Values after ≈ are worked out from the molar mass of the structure shown. Values belong to the compound of their own block, whether it stands above or below them.

Assays:
[1] = system: Human immunodeficiency virus 1; assay: Antiviral activity against HIV1 3B harboring reverse transcriptase Y181I mutant infected in human CEM cells assessed as inhibition of syncytia formation; assay type: functional, organism-based; conditions: Human immunodeficiency virus 1, 3B, CCRF-CEM
[2] = molecular target: Human immunodeficiency virus type 1 reverse transcriptase (Human immunodeficiency virus 1, UniProt Q72547, E138K); assay: Inhibition of HIV-1 reverse transcriptase E138K mutant-mediated polymerization reaction after 30 mins
Outline: (§1)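 Recombinant mutant HIV-1 RT started reactions containing 50 mM Tris-HCl pH 7.8, 5 mM DTT, 300 mM glutathione, 0.5 mM EDTA, 150 mM KCl, 5 mM MgCl2, BSA, 0.06% Triton X-100, 2.8 μM [3H]dGTP, 0.1 mM poly(rC)/oligo(dG) and varying compound. Incubated 30 min at 37°C, stopped with yeast RNA/pyrophosphate/TCA, acid-insoluble radioactivity counted; IC50 = 50% polymerization inhibition; mean ± SD, ≥2 independent experiments.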

[3] = system: Human immunodeficiency virus 1; assay: Antiviral activity against HIV1 3B harboring reverse transcriptase Y188L mutant infected in human CEM cells assessed as inhibition of syncytia formation; assay type: functional, organism-based; conditions: Human immunodeficiency virus 1, 3B, CCRF-CEM
[4] = system: Human immunodeficiency virus 1; assay: Antiviral activity against HIV1 3B harboring reverse transcriptase G190E mutant infected in human CEM cells assessed as inhibition of syncytia formation; assay type: functional, organism-based; conditions: Human immunodeficiency virus 1, 3B, CCRF-CEM
[5] = system: Human immunodeficiency virus 1; assay: Ratio of EC50 for HIV1 3B harboring reverse transcriptase G190E mutant to EC50 for wild type HIV1 3B; assay type: functional
[6] = system: Human immunodeficiency virus 1; assay: Ratio of EC50 for HIV1 3B harboring reverse transcriptase V106A mutant to EC50 for wild type HIV1 3B; assay type: functional
[7] = system: Human immunodeficiency virus 2; assay: Antiviral activity against wild type HIV2 infected in human CEM cells assessed as inhibition of syncytia formation; assay type: functional, organism-based; conditions: Human immunodeficiency virus 2, CCRF-CEM
[8] = molecular target: Human immunodeficiency virus type 1 reverse transcriptase (Human immunodeficiency virus 1, UniProt Q72547, K101E); assay: Inhibition of HIV-1 reverse transcriptase K101E mutant-mediated polymerization reaction after 30 mins; outline: as §1
[9] = system: Human immunodeficiency virus 1; assay: Ratio of EC50 for HIV1 3B harboring reverse transcriptase N136A/Q/K mutant to EC50 for wild type HIV1 3B; assay type: functional
[10] = Inhibition of HIV-1 reverse transcriptase […] and E138K mutant-mediated polymerization reaction after 30 mins; set-up: species or system Human immunodeficiency virus 1; outline: as §1
[11] = system: Human immunodeficiency virus 1; assay: Ratio of EC50 for HIV1 3B harboring reverse transcriptase K103N mutant to EC50 for wild type HIV1 3B; assay type: functional
[12] = system: Human immunodeficiency virus 1; assay: Antiviral activity against HIV1 3B harboring reverse transcriptase V106A mutant infected in human CEM cells assessed as inhibition of syncytia formation; assay type: functional, organism-based; conditions: Human immunodeficiency virus 1, 3B, CCRF-CEM
[13] = system: Human immunodeficiency virus 1; assay: Ratio of EC50 for HIV1 3B harboring reverse transcriptase Y181I mutant to EC50 for wild type HIV1 3B; assay type: functional
[14] = system: Human immunodeficiency virus 1; assay: Antiviral activity against HIV1 3B harboring reverse transcriptase E138K mutant infected in human CEM cells assessed as inhibition of syncytia formation; assay type: functional, organism-based; conditions: Human immunodeficiency virus 1, 3B, CCRF-CEM
[15] = system: Human immunodeficiency virus 1; assay: Antiviral activity against HIV1 3B harboring reverse transcriptase E138D mutant infected in human CEM cells assessed as inhibition of syncytia formation; assay type: functional, organism-based; conditions: Human immunodeficiency virus 1, 3B, CCRF-CEM
[16] = system: Human immunodeficiency virus 1; assay: Ratio of EC50 for HIV1 3B harboring reverse transcriptase L100I mutant to EC50 for wild type HIV1 3B; assay type: functional
[17] = system: Human immunodeficiency virus 1; assay: Ratio of EC50 for HIV1 3B harboring reverse transcriptase E138K mutant to EC50 for wild type HIV1 3B; assay type: functional
[18] = system: Human immunodeficiency virus 1; assay: Ratio of EC50 for HIV1 3B harboring reverse transcriptase Y181C mutant to EC50 for wild type HIV1 3B; assay type: functional
[19] = system: Human immunodeficiency virus 1; assay: Ratio of EC50 for HIV1 3B harboring reverse transcriptase Y188L mutant to EC50 for wild type HIV1 3B; assay type: functional
[20] = system: Human immunodeficiency virus 1; assay: Antiviral activity against HIV1 3B harboring reverse transcriptase Y181C mutant infected in human CEM cells assessed as inhibition of syncytia formation; assay type: functional, organism-based; conditions: Human immunodeficiency virus 1, 3B, CCRF-CEM
[21] = system: Human immunodeficiency virus 1; assay: Antiviral activity against HIV1 3B harboring reverse transcriptase K103N mutant infected in human CEM cells assessed as inhibition of syncytia formation; assay type: functional, organism-based; conditions: Human immunodeficiency virus 1, 3B, CCRF-CEM
[22] = system: Human immunodeficiency virus 1; assay: Antiviral activity against HIV1 3B harboring reverse transcriptase Y188H mutant infected in human CEM cells assessed as inhibition of syncytia formation; assay type: functional, organism-based; conditions: Human immunodeficiency virus 1, 3B, CCRF-CEM
[23] = system: Human immunodeficiency virus 1; assay: Antiviral activity against HIV1 3B harboring reverse transcriptase N136A/Q/K mutant infected in human CEM cells assessed as inhibition of syncytia formation; assay type: functional, organism-based; conditions: Human immunodeficiency virus 1, 3B, CCRF-CEM
[24] = system: Human immunodeficiency virus 1; assay: Antiviral activity against HIV1 3B harboring reverse transcriptase V179N mutant infected in human CEM cells assessed as inhibition of syncytia formation; assay type: functional, organism-based; conditions: Human immunodeficiency virus 1, 3B, CCRF-CEM
[25] = system: Human immunodeficiency virus 1; assay: Antiviral activity against wild type HIV1 3B infected in human CEM cells assessed as inhibition of syncytia formation; assay type: functional, organism-based; conditions: Human immunodeficiency virus 1, 3B, CCRF-CEM
[26] = system: Human immunodeficiency virus 1; assay: Ratio of EC50 for HIV1 3B harboring reverse transcriptase Y188H mutant to EC50 for wild type HIV1 3B; assay type: functional
[27] = system: Human immunodeficiency virus 1; assay: Antiviral activity against HIV1 3B harboring reverse transcriptase L100I mutant infected in human CEM cells assessed as inhibition of syncytia formation; assay type: functional, organism-based; conditions: Human immunodeficiency virus 1, 3B, CCRF-CEM
[28] = system: Human immunodeficiency virus 1; assay: Antiviral activity against wild type HIV1 infected in human CEM cells assessed as inhibition of syncytia formation; assay type: functional, organism-based; conditions: Human immunodeficiency virus 1, CCRF-CEM
[29] = molecular target: Human immunodeficiency virus type 1 reverse transcriptase (Human immunodeficiency virus 1, UniProt Q72547); assay: Inhibition of wild type HIV-1 reverse transcriptase-mediated polymerization reaction after 30 mins

Structure (SMILES): Cc1cn([C@@H]2O[C@H](CO[Si](C)(C)C(C)(C)C)[C@@]3(OS(=O)(=O)C=C3N)[C@H]2O[Si](C)(C)C(C)(C)C)c(=O)[nH]c1=O
EC50 [1]: > 10 µg/mL | IC50 [2]: > 170000 nM | EC50 [3]: > 10 µg/mL | EC50 [4]: > 10 µg/mL | Ratio EC50 [5]: 30 | Ratio EC50 [6]: 30 | EC50 [7]: > 20000 nM | IC50 [8]: ≥ 170000 nM | Ratio EC50 [9]: 30 | IC50 [10]: > 100 µg/mL | Ratio EC50 [11]: 7 | EC50 [12]: 1.9 µg/mL (≈ 3.22 µM) | Ratio EC50 [13]: 30 | EC50 [14]: > 3 µg/mL | EC50 [15]: 0.01 µg/mL (≈ 0.017 µM) | Ratio EC50 [16]: 7 | Ratio EC50 [17]: 30 | Ratio EC50 [18]: 30 | Ratio EC50 [19]: 30 | EC50 [20]: 2 µg/mL (≈ 3.39 µM) | EC50 [21]: 0.23 µg/mL (≈ 0.39 µM) | EC50 [22]: > 3.3 µg/mL | EC50 [23]: > 50 µg/mL | EC50 [24]: 0.22 µg/mL (≈ 0.373 µM) | EC50 [25]: 0.03 µg/mL (≈ 0.0509 µM) | Ratio EC50 [26]: 30 | EC50 [27]: 0.07 µg/mL (≈ 0.119 µM)

EC50 [7]: > 7000 nM | EC50 [28]: 28 nM
Structure (SMILES): Cc1cn([C@@H]2O[C@H](CO[Si](C)(C)C(C)(C)C)[C@@]3(OS(=O)(=O)C=C3NC(=O)C(N)=O)[C@H]2O[Si](C)(C)C(C)(C)C)c(=O)n(C)c1=O

EC50 [7]: > 2000 nM | EC50 [28]: 170 nM
Structure (SMILES): Cc1cn([C@@H]2O[C@H](CO[Si](C)(C)C(C)(C)C)[C@@]3(OS(=O)(=O)C=C3N)[C@H]2O[Si](C)(C)C(C)(C)C)c(=O)[nH]c1=S

EC50 [7]: > 35000 nM | EC50 [28]: 5800 nM
Structure (SMILES): Cc1cn([C@@H]2O[C@H](CO[Si](C)(C)C(C)(C)C)[C@@]3(OC(=O)N=C3N)[C@H]2O[Si](C)(C)C(C)(C)C)c(=O)n(C)c1=O

EC50 [7]: > 2000 nM | EC50 [28]: 150 nM | IC50 [29]: 3300 nM
Structure (SMILES): Cc1cn([C@@H]2O[C@H](CO[Si](C)(C)C(C)(C)C)[C@]3(C=CS(=O)(=O)O3)[C@H]2O[Si](C)(C)C(C)(C)C)c(=O)n(C)c1=O

EC50 [7]: > 10000 nM | EC50 [28]: 100 nM
Structure (SMILES): CC1=CN([C@@H]2O[C@H](CO[Si](C)(C)C(C)(C)C)[C@@]3(OS(=O)(=O)C=C3N)[C@H]2O[Si](C)(C)C(C)(C)C)C(=O)NC1

Structure (SMILES): CC(C)(C)[Si](C)(C)OC[C@H]1O[C@@H](n2cnc3c(N)ncnc32)[C@H](O[Si](C)(C)C(C)(C)C)[C@]12OS(=O)(=O)C=C2N
EC50 [7]: > 10000 nM | EC50 [28]: 50 nM

EC50 [7]: > 150000 nM | EC50 [28]: 60 nM
Structure (SMILES): Cn1cnc2c(ncn2[C@@H]2O[C@H](CO[Si](C)(C)C(C)(C)C)[C@@]3(OS(=O)(=O)C=C3N)[C@H]2O[Si](C)(C)C(C)(C)C)c1=O

EC50 [7]: > 7000 nM | EC50 [28]: 80 nM
Structure (SMILES): CNC(=O)c1cnnn1[C@@H]1O[C@H](CO[Si](C)(C)C(C)(C)C)[C@@]2(OS(=O)(=O)C=C2N)[C@H]1O[Si](C)(C)C(C)(C)C

EC50 [7]: > 7000 nM | EC50 [28]: 5300 nM
Structure (SMILES): Cc1cn([C@@H]2O[C@H](CO[Si](C)(C)C(C)(C)C)[C@@]3(NS(=O)(=O)N=C3N)[C@H]2O[Si](C)(C)C(C)(C)C)c(=O)n(C)c1=O

Structure (SMILES): Cc1cn([C@@H]2O[C@H](CO[Si](C)(C)C(C)(C)C)[C@@]3(OS(=O)(=O)C=C3N)[C@H]2O[Si](C)(C)C(C)(C)C)c(=O)n(C)c1=O
EC50 [1]: > 10 µg/mL | IC50 [2]: > 166000 nM | EC50 [3]: > 10 µg/mL | EC50 [4]: > 10 µg/mL | Ratio EC50 [5]: 30 | Ratio EC50 [6]: 30 | EC50 [7]: > 250000 nM | IC50 [8]: > 166000 nM | Ratio EC50 [9]: 30 | IC50 [10]: > 100 µg/mL | Ratio EC50 [11]: 7 | EC50 [12]: 1.9 µg/mL (≈ 3.15 µM) | Ratio EC50 [13]: 30 | EC50 [14]: > 3 µg/mL | EC50 [15]: 0.01 µg/mL (≈ 0.0166 µM) | Ratio EC50 [16]: 7 | Ratio EC50 [17]: 30 | Ratio EC50 [18]: 30 | Ratio EC50 [19]: 30 | EC50 [28]: 40 nM | EC50 [20]: 2 µg/mL (≈ 3.31 µM) | EC50 [21]: 0.23 µg/mL (≈ 0.381 µM) | EC50 [22]: > 3.3 µg/mL | IC50 [29]: 2400 nM | EC50 [23]: > 50 µg/mL | EC50 [24]: 0.22 µg/mL (≈ 0.364 µM) | EC50 [25]: 0.03 µg/mL (≈ 0.0497 µM) | Ratio EC50 [26]: 30 | EC50 [27]: 0.07 µg/mL (≈ 0.116 µM)

EC50 [7]: > 10000 nM
Structure (SMILES): CNC(=O)CCCCn1c(=O)c(C)cn([C@@H]2O[C@H](CO[Si](C)(C)C(C)(C)C)[C@@]3(OS(=O)(=O)C=C3N)[C@H]2O[Si](C)(C)C(C)(C)C)c1=O

Structure (SMILES): Nc1nc2c(ncn2[C@H]2CC[C@@H](COP(=O)(O)OP(=O)(O)OP(=O)(O)O)O2)c(=O)[nH]1 [DIDEOXY GUANOSINE TRIPHOSPHATE]
IC50 [2]: 224 nM | IC50 [8]: 244 nM | IC50 [10]: 0.14 µg/mL | IC50 [29]: 224 nM
